Results: ChEMBL document CHEMBL1795307, “Synthesis and anti-inflammatory activity of some novel 3-phenyl-N-[3-(4-phenylpiperazin-1yl)propyl]-1H-pyrazole-5-carboxamide derivatives” (2011)

Experiments:
Assay type in all cases: functional
Rattus norvegicus [1] = experiment: Antiinflammatory activity against carrageenan-induced paw edema in rat at 100 mg/kg, po administered 1 hr before carrageenan challenge measured after 1 hr relative to control
Outline: (§1)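 Rats of either sex (130–180 g), fasted ≥16 h with water available, six per group. Compound given orally in 1% CMC solution 1 h before 0.1 mL of 1% carrageenan suspension injected into hind paw; controls received vehicle. Paw volume read by mercury-displacement plethysmometer before and 1, 2, 3, 4 h after carrageenan. Percent inhibition from mean paw-volume increase versus control.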

Rattus norvegicus [2] = experiment: Antiinflammatory activity against carrageenan-induced paw edema in rat at 100 mg/kg, po administered 1 hr before carrageenan challenge measured after 2 hrs relative to control; outline: as §1
Rattus norvegicus [3] = experiment: Antiinflammatory activity against carrageenan-induced paw edema in rat at 100 mg/kg, po administered 1 hr before carrageenan challenge measured after 3 hrs relative to control; outline: as §1
Rattus norvegicus [4] = experiment: Antiinflammatory activity against carrageenan-induced paw edema in rat at 100 mg/kg, po administered 1 hr before carrageenan challenge measured after 4 hrs relative to control; outline: as §1

Structure (SMILES)	Activity (Rattus norvegicus [1])	Activity (Rattus norvegicus [2])	Activity (Rattus norvegicus [3])	Activity (Rattus norvegicus [4])
O=C(NCCCN1CCN(c2ccccc2)CC1)c1cc(-c2ccccc2)n[nH]1	47.3%	55.5%	61.9%	58.8%
COc1ccc(-c2cc(C(=O)NCCCN3CCN(c4ccccc4)CC3)[nH]n2)cc1	55.2%	69.4%	75%	70%
COc1cccc(-c2cc(C(=O)NCCCN3CCN(c4ccccc4)CC3)[nH]n2)c1	52.6%	62.5%	65.2%	64.4%
Cc1ccc(-c2cc(C(=O)NCCCN3CCN(c4ccccc4)CC3)[nH]n2)cc1	60.5%	55.5%	67.3%	63.3%
Cc1cccc(-c2cc(C(=O)NCCCN3CCN(c4ccccc4)CC3)[nH]n2)c1	60.5%	65.2%	70.6%	70%
O=C(NCCCN1CCN(c2ccccc2)CC1)c1cc(-c2ccc([N+](=O)[O-])cc2)n[nH]1	53.9%	75.6%	76%	72.2%
O=C(NCCCN1CCN(c2ccccc2)CC1)c1cc(-c2cccc([N+](=O)[O-])c2)n[nH]1	67%	75%	78%	75.5%
CC(C)Cc1ccc(C(C)C(=O)O)cc1 (stereo unspecified) [IBUPROFEN]	42.1%		72.8%	63.3%
